Converted amounts (≈) assume the structure as drawn.
Assays:
Staphylococcus aureus [1] = experiment: Antibacterial activity against Staphylococcus aureus OCC 106 after 18 hrs; assay type: functional; conditions: OCC 106, 18 h
Outline: (§1)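 Broth microdilution in Nutrient Broth No. 2; stocks in ethanol diluted to 0.01–128 µg/ml (triclosan) or 0.25–256 µg/ml (glycosides). Overnight 37 °C NB2 cultures diluted 1 in 10^4 in saline and added to the dilutions. Incubation at 37 °C with agitation, OD read every 15 min; MIC is the lowest concentration preventing any OD rise after 18 h.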

Escherichia coli [2] = experiment: Antibacterial activity against Escherichia coli OCC 122 after 18 hrs; assay type: functional; conditions: OCC 122, 18 h; outline: as §1
Proteus mirabilis = experiment: Antibacterial activity against Proteus mirabilis ATCC 12453 after 18 hrs; assay type: functional; conditions: ATCC 12453, 18 h; outline: as §1
Staphylococcus aureus [3] = experiment: Antibacterial activity against Staphylococcus aureus NCTC 13758 after 18 hrs; assay type: functional; conditions: NCTC 13758, 18 h; outline: as §1
Staphylococcus aureus [4] = experiment: Antibacterial activity against Staphylococcus aureus ATCC 9144 after 18 hrs; assay type: functional; conditions: ATCC 9144, 18 h; outline: as §1
Enterococcus faecalis [5] = experiment: Antibacterial activity against Enterococcus faecalis ATCC 33186 after 18 hrs; assay type: functional; conditions: ATCC 33186, 18 h; outline: as §1
Staphylococcus aureus [6] = experiment: Antibacterial activity against Staphylococcus aureus OCC 104 after 18 hrs; assay type: functional; conditions: OCC 104, 18 h; outline: as §1
[7] = Antibacterial activity against Salmonella enterica subspecies enterica serotype Arizonae OCC 706 after 18 hrs; assay type: functional, Salmonella enterica subsp. enterica serovar Arizonae; conditions: OCC 706, 18 h; outline: as §1
Hafnia alvei = experiment: Antibacterial activity against Hafnia alvei 13337 after 18 hrs; assay type: functional; conditions: Hafnia alvei, 13337, 18 h; outline: as §1
[8] = Antibacterial activity against Salmonella enterica subspecies enterica serotype Pullorum OCC 273 after 18 hrs; assay type: functional, Salmonella enterica subsp. enterica serovar Pullorum; conditions: OCC 273, 18 h; outline: as §1
Salmonella typhimurium = experiment: Antibacterial activity against Salmonella enterica subspecies enterica serotype typhimurium ATCC 14028 after 18 hrs; assay type: functional, Salmonella enterica subsp. enterica serovar Typhimurium; conditions: ATCC 14028, 18 h; outline: as §1
Klebsiella aerogenes = experiment: Antibacterial activity against Enterobacter aerogenes ATCC 13048 after 18 hrs; assay type: functional; conditions: ATCC 13048, 18 h; outline: as §1
Escherichia coli [9] = experiment: Antibacterial activity against Escherichia coli 700728 after 18 hrs; assay type: functional; conditions: Escherichia coli, 700728, 18 h; outline: as §1
Escherichia hermannii = experiment: Antibacterial activity against Escherichia hermannii 33650 after 18 hrs; assay type: functional; conditions: Atlantibacter hermannii, 33650, 18 h; outline: as §1
[10] = Antibacterial activity against Salmonella enterica subspecies enterica serotype Indiana OCC 597 after 18 hrs; assay type: functional, Salmonella enterica subsp. enterica serovar Indiana; conditions: OCC 597, 18 h; outline: as §1
Escherichia coli [11] = experiment: Antibacterial activity against Escherichia coli NCTC 13216 after 18 hrs; assay type: functional; conditions: NCTC 13216, 18 h; outline: as §1
Staphylococcus aureus [12] = experiment: Antibacterial activity against Staphylococcus aureus ATCC 29213 after 18 hrs; assay type: functional; conditions: ATCC 29213, 18 h; outline: as §1
Aeromonas hydrophila = experiment: Antibacterial activity against Aeromonas hydrophila OCC 778 after 18 hrs; assay type: functional; conditions: OCC 778, 18 h; outline: as §1
Streptococcus viridans = experiment: Antibacterial activity against Streptococcus viridans OCC 234 after 18 hrs; assay type: functional; conditions: OCC 234, 18 h
Outline: (§2)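 Broth microdilution in Nutrient Broth No. 2. Ethanol stocks were diluted in broth to 0.01–128 µg/ml for triclosan and 0.25–256 µg/ml for glycosides. Overnight 37°C NB2 cultures were diluted 1 in 10^4 in saline and added to the wells. Plates were incubated at 37°C with OD read every 15 min after agitation. MIC was the lowest concentration giving no OD increase at 18 h.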

Citrobacter freundii [13] = experiment: Antibacterial activity against Citrobacter freundii OCC 851 after 18 hrs; assay type: functional; conditions: OCC 851, 18 h; outline: as §1
[14] = system: Staphylococcus epidermidis; experiment: Antibacterial activity against Staphylococcus epidermidis 155 after 18 hrs; assay type: functional; conditions: Staphylococcus epidermidis, 155, 18 h; outline: as §1
Pseudomonas aeruginosa = experiment: Antibacterial activity against Pseudomonas aeruginosa ATCC 27853 after 18 hrs; assay type: functional; conditions: ATCC 27853, 18 h; outline: as §1
Streptococcus pneumoniae = experiment: Antibacterial activity against Streptococcus pneumoniae 6305 after 18 hrs; assay type: functional; conditions: Streptococcus pneumoniae, 6305, 18 h; outline: as §2
Enterococcus faecalis [15] = experiment: Antibacterial activity against Enterococcus faecalis ATCC 29212 after 18 hrs; assay type: functional; conditions: ATCC 29212, 18 h; outline: as §1
[16] = Antibacterial activity against Salmonella enterica subspecies enterica serotype Virchow NCTC 5742 after 18 hrs; assay type: functional, Salmonella enterica subsp. enterica serovar Virchow; conditions: NCTC 5742, 18 h; outline: as §1
Citrobacter freundii [17] = experiment: Antibacterial activity against Citrobacter freundii 8090 after 18 hrs; assay type: functional; conditions: Citrobacter freundii, 8090, 18 h; outline: as §1
Streptococcus agalactiae = experiment: Antibacterial activity against Streptococcus agalactiae OCC 182 after 18 hrs; assay type: functional; conditions: OCC 182, 18 h; outline: as §2
Serratia marcescens = experiment: Antibacterial activity against Serratia marcescens OCC 217 after 18 hrs; assay type: functional; conditions: OCC 217, 18 h; outline: as §1
Escherichia coli [18] = experiment: Antibacterial activity against Escherichia coli ATCC 10536 after 18 hrs; assay type: functional; conditions: ATCC 10536, 18 h; outline: as §1

With `Oc1cc(Cl)ccc1Oc1ccc(Cl)cc1Cl` [TRICLOSAN] as the compound, how does the MIC (Staphylococcus aureus [1]) read?
The MIC was 0.01 µg/mL (≈ 0.0345 µM).

What about the MIC (Escherichia coli [2]) of the same compound?
Its MIC is 0.1 to 0.5 µg/mL (≈ 0.345 to 1.73 µM).

What about the MIC (Proteus mirabilis) of the same compound?
The MIC was 0.5 µg/mL (≈ 1.73 µM).

What about the MIC (Staphylococcus aureus [3]) of the same compound?
Its MIC is 0.01 µg/mL (≈ 0.0345 µM).

And the MIC (Staphylococcus aureus [4])?
The MIC was 0.01 µg/mL (≈ 0.0345 µM).

And the MIC (Enterococcus faecalis [5])?
Its MIC is 8 µg/mL (≈ 27.6 µM).

What about the MIC (Staphylococcus aureus [6]) of the same compound?
Its MIC is 0.01 µg/mL (≈ 0.0345 µM).

What about the MIC [7] of the same compound?
Its MIC is 0.5 to 1 µg/mL (≈ 1.73 to 3.45 µM).

And the MIC (Hafnia alvei)?
The MIC was 0.1 µg/mL (≈ 0.345 µM).

And the MIC [8]?
Its MIC is 0.5 to 1 µg/mL (≈ 1.73 to 3.45 µM).

And the MIC (Salmonella typhimurium)?
The MIC was 0.5 to 1 µg/mL (≈ 1.73 to 3.45 µM).

And the MIC (Klebsiella aerogenes)?
Its MIC is 0.5 µg/mL (≈ 1.73 µM).

And the MIC (Escherichia coli [9])?
The MIC was 0.1 to 0.5 µg/mL (≈ 0.345 to 1.73 µM).

What about the MIC (Escherichia hermannii) of the same compound?
Its MIC is 0.5 µg/mL (≈ 1.73 µM).

What about the MIC [10] of the same compound?
Its MIC is 0.5 to 1 µg/mL (≈ 1.73 to 3.45 µM).

And the MIC (Escherichia coli [11])?
Its MIC is 0.1 to 0.5 µg/mL (≈ 0.345 to 1.73 µM).

What about the MIC (Staphylococcus aureus [12]) of the same compound?
Its MIC is 0.01 µg/mL (≈ 0.0345 µM).

What about the MIC (Aeromonas hydrophila) of the same compound?
Its MIC is 8 µg/mL (≈ 27.6 µM).

And the MIC (Streptococcus viridans)?
Its MIC is 4 µg/mL (≈ 13.8 µM).

And the MIC (Citrobacter freundii [13])?
Its MIC is 0.5 µg/mL (≈ 1.73 µM).

What about the MIC [14] of the same compound?
The MIC was 0.01 µg/mL (≈ 0.0345 µM).

And the MIC (Pseudomonas aeruginosa)?
Its MIC is 32 µg/mL (≈ 111 µM).

What about the MIC (Streptococcus pneumoniae) of the same compound?
The MIC was 1 µg/mL (≈ 3.45 µM).

And the MIC (Enterococcus faecalis [15])?
The MIC was 8 µg/mL (≈ 27.6 µM).

And the MIC [16]?
The MIC was 0.5 to 1 µg/mL (≈ 1.73 to 3.45 µM).

What about the MIC (Citrobacter freundii [17]) of the same compound?
Its MIC is 0.5 µg/mL (≈ 1.73 µM).

And the MIC (Streptococcus agalactiae)?
Its MIC is 4 µg/mL (≈ 13.8 µM).

And the MIC (Serratia marcescens)?
The MIC was 64 µg/mL (≈ 221 µM).

What about the MIC (Escherichia coli [18]) of the same compound?
Its MIC is 0.1 to 0.5 µg/mL (≈ 0.345 to 1.73 µM).

Source: ChEMBL document CHEMBL4325893, “Synthesis and antibacterial profiles of targeted triclosan derivatives” (2019)
